Source: ChEMBL document CHEMBL4834426, “Antimalarial Benzimidazole Derivatives Incorporating Phenolic Mannich Base Side Chains Inhibit Microtubule and Hemozoin Formation: Structure-Activity Relationship and In Vivo Oral Efficacy Studies” (J Med Chem, 2021)
Calls of active or inactive are those of the source. The calls are words filed in the database; no cut-off is given here.

What was measured:
Hemozoin [1] = test: Inhibition of Beta-hematin in early ring stage Plasmodium falciparum parasitized red blood cells assessed as hemozoin formation formation after 32 hrs by Giemsa staining based haemocytometric counting method
Plasmodium falciparum [2] = test: Antiplasmodial activity against […] Plasmodium falciparum NF54 late gametocytes transfected with GFP-Luc […] at 5 uM incubated for 48 hrs by microscopy based luciferase reporter gene assay relative to control; type: functional
In short: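 NF54-Pfs16-GFP-Luc gametocytes, assays set up day 5 (early, stage II/III) or day 10 (late, stage IV/V). Culture at 2−3% gametocytemia, 1.5% hematocrit, 48 h drug exposure at 37 °C under 90% N₂/5% O₂/5% CO₂. Lysates mixed with luciferin; bioluminescence read with 10 s integration. Dual-point: one biological repeat in technical triplicate. Methylene blue (5 μM) reference.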

[3] = Oral bioavailability in Balb/c mouse at 10 mg/kg measured up to 24 hrs by LC-MS/MS analysis; type: ADME, organism-based; settings: in vivo
In short: (§1)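 Male Balb/c mice, not fasted, food and water ad libitum; single oral dose. Tail-vein blood into heparinized tubes at 0.5, 1, 3, 5, 7, 9 and 24 h, stored at −80 °C. Whole blood protein-precipitated with acetonitrile containing internal standard, analyzed by LC−MS/MS (LOQ 2 ng/mL). Parameters by noncompartmental analysis with curve stripping. Mean of three mice per point.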

[4] = Cmax in Balb/c mouse at 10 mg/kg, po measured up to 24 hrs by LC-MS/MS analysis; type: ADME, organism-based; design: route oral, dose 10 mg/kg, time <=24; settings: in vivo; in short: as §1
[5] = AUC (0 to t) in Balb/c mouse at 3 mg/kg, iv measured up to 24 hrs by LC-MS/MS analysis; type: ADME, organism-based; design: dose 3 mg/kg, time <=24; settings: in vivo
In short: (§2)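 Intravenous dosing in male Balb/c mice, fed ad libitum. Tail-vein blood sampled into heparinized tubes at 0.17, 0.5, 1, 3, 5, 7, 9 and 24 h, frozen at −80 °C. Blood extracted by acetonitrile protein precipitation with internal standard; LC−MS/MS quantitation, LOQ 2 ng/mL. Noncompartmental analysis based on curve stripping.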

[6] = Clearance in Balb/c mouse at 3 mg/kg, iv measured up to 24 hrs by LC-MS/MS analysis; type: ADME, organism-based; settings: in vivo; in short: as §2
Plasmodium falciparum [7] = test: Antimalarial activity against asexual blood stage multi drug-resistant Plasmodium falciparum K1 infected in erythrocytes assessed as reduction in parasitemia incubated up to 72 hrs by [3H]hypoxanthine incorporation assay; type: functional, organism-based
In short: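 [³H]-Hypoxanthine incorporation assay (modified) on asexual blood-stage P. falciparum in vitro. IC₅₀ values are means of ≥2 independent experiments.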

[8] = Kinetic solubility of the compound in pH 6.5 incubated for 24 hrs by HPLC-DAD analysis; type: physicochemical; settings: buffer, read-out: Kinetic_solubility
In short: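 Miniaturized shake-flask method. 10 mM DMSO stock dried down, phosphate buffer pH 6.5 added, shaken 24 h at 25 °C. Centrifuged 3500g for 15 min; supernatant analyzed by HPLC-DAD against 10−220 μM DMSO calibration curve. Reserpine, hydrocortisone and MMV390048 as controls.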

[9] = Resistance index, ratio of IC50 for antimalarial activity against asexual blood stage multi drug-resistant Plasmodium falciparum K1 to IC50 for antimalarial activity against asexual blood stage drug-sensitive Plasmodium falciparum NF54; type: functional
In short: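 Resistance index is IC₅₀(K1)/IC₅₀(NF54). Both IC₅₀s came from the [³H]-hypoxanthine incorporation assay, as means of ≥2 independent experiments.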

Hemozoin [10] = test: Inhibition of beta-hematin formation […] incubated for 5 hrs by NP40 detergent-mediated assay
In short: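 Cell-free β-hematin formation assay in NP-40 (305.5 μM) lipid-mimic medium. Compounds from 20 mM stock serially diluted across wells, in duplicate. Hematin suspended in 1 M acetate buffer pH 4.8; plates incubated ~5 h at 37 °C. Then pyridine solution (with HEPES pH 7.4) and acetone added; absorbance at 405 nm. IC₅₀ by curve fit.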

[11] = Half life in Balb/c mouse at 10 mg/kg, po measured up to 24 hrs by LC-MS/MS analysis; type: ADME, organism-based; settings: in vivo; in short: as §1

SMILES: CCNCc1cc(Cl)cc(Nc2nc3cc(F)c(F)cc3n2Cc2ccc(C(F)(F)F)cc2)c1O
- Activity (Hemozoin [1]): inactive
- inhibition at 5 µM (Plasmodium falciparum [2]): 0%
- bioavailability [3]: 24%
- Cmax [4]: 400 nM
- AUCt [5]: 443 µmol·min/L
- clearance [6]: 12.6 mL/min/kg
- IC50 (Plasmodium falciparum [7]): 0.08 µM
- solubility kinetic at 24 h [8]: < 5 µM
- Ratio IC50 [9]: 0.42
- IC50 (Hemozoin [10]): 18.1 µM
- half-life [11]: 8.3 h
